Source: PubChem (several laboratories)
Most compounds without a hit are left out; they make up all but 0.7% or so of the library.
GSK3beta inhib: human GSK3beta kinase inhibitors, primary screen, biochemical, cell-free homogeneous, HTS; Glycogen synthase kinase-3 beta (Homo sapiens), P49841; GST-GSK3beta kinase, ADP-Glo luminescence, 60 min; stronger effect = lower value; activity score (negative = inhibition), % at 10 µM; 300,000 compounds, 0.038% hits; AID 2097, 2009;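 active = more than half of replicate wells score below -50%, meaning over 50% inhibition versus plate controls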;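 note: 0% = median DMSO wells and -100% = median GW8510 positive control wells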
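Test system: GST-fused GSK3beta enzyme, cell-free | Quantity: 1.6 ng GST-GSK3beta enzyme per well | Reagent: 25 µM ATP with peptide substrate | Schedule: 60 min enzyme reaction, room temperature | Signal: Luminescent ADP-Glo measurement of ADP formed | Read-out basis: Score relative to plate controls | Control set: DMSO and 20 µM GW8510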
STK33 inh: inhibitors of purified STK33 kinase, primary screen, biochemical, ADP-Glo luminescence, homogeneous, cell-free. 320,000 compounds, 0.073% hits. inhibition, % at 10 µM. AID 2661, 2010. Serine/threonine-protein kinase 33 (Homo sapiens), Q9BYT3. MBP phosphorylation;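 active = inhibition at or above 25%, using the most active replicate where run in duplicate; inactive = inhibition below 25%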
Lipid droplet: inhibitors of hepatocyte lipid droplet formation, primary screen, imaging, high-throughput imaging, BODIPY stain; inhibition, % at 6.5 µM; AID 1656, 2009; 240,000 compounds, 0.4% hits; AML12 mouse hepatocytes, oleate lipid droplets;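 active = lipid droplet intensity inhibited by at least 50%, with more than 500 cells counted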
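Assay system: AML12 hepatocytes (mouse); Probe or stimulus: oleic acid at 100 µM to induce lipid droplet formation; Dosing: compound at 6.5 µM only; Schedule: compound with oleate, overnight; Detection: fluorescence imaging, 20x objective, two fields per well; Measure: % inhibition of lipid droplet signal.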
HSV augment: enhancers of HSV replication in host cells, fold increase, host cell viability. maximum fold increase. AID 1956, 2009. HSV replication augmentation in cells. 220,000 compounds, 0.005% hits; in the data active = maximum fold increase above about 1.5; tested in PC3 cells
GSK3 alpha inh: blockers of GSK3A enzyme activity – biochemical, luminescence, cell-free homogeneous, HTS, primary screen; AID 2650, 2010; 320,000 compounds, 0.1% hits; inhibition, % at 10 µM; GSK-3 alpha kinase, ADP-Glo luminescence, 60 min;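 active = more than half of replicates show inhibition above 20%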;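 note: GST-tagged GSK-3 alpha with peptide substrate and 25 µM ATP; 0% = DMSO neutral wells and 100% = GW8510 positive control wells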
Rce1 inh: yeast Rce1p protease inhibitors, primary screen, biochemical, fluorescence, cell-free homogeneous; AID 2563, 2010; 290,000 compounds, 0.27% hits; calls only; yeast membranes, quenched prenylated peptide cleavage fluorescence; CAAX prenyl protease 2 (Saccharomyces cerevisiae (strain ATCC 204508 / S288c)), Q03530;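 active = fall in fluorescence gain of 50% or more versus controls, with final raw signal at or below 3038400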;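 note: plate controls were neutral control wells for no effect and wells lacking membranes for full effect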
Target sequence (Q03530 whole entry, looked up): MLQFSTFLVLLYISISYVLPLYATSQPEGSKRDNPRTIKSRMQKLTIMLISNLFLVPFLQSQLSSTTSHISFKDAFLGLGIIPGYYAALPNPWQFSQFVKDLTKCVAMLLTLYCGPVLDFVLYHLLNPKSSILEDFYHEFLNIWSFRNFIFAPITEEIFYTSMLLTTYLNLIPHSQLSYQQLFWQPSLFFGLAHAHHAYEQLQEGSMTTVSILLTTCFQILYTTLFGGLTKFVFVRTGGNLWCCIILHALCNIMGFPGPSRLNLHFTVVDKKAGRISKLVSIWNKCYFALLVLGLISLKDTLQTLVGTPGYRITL
* hit, by the source's call.

COc1ccc(S(=O)(=O)NCC2CCCO2)cc1NC(=O)c1ccccc1F (stereo unspecified) was read as GSK3beta inhib 3, STK33 inh 0, Lipid droplet -1, GSK3 alpha inh -1 and Rce1 inh active.
Cc1ccc2c(C)nc(SC(C(=O)c3ccccc3)c3ccccc3)nc2c1 (stereo unspecified) was read as GSK3beta inhib 0, STK33 inh 1, Lipid droplet -15, HSV augment inactive, GSK3 alpha inh -1 and Rce1 inh inactive.
Screening COCc1nnc(NC(=O)CS(=O)(=O)c2ccc(C)cc2)s1 returned GSK3beta inhib -5, STK33 inh -1, Lipid droplet 0, GSK3 alpha inh -2 and Rce1 inh inactive.
Screening COc1cc(/C=C2\SC(=Nc3ccccc3OC)NC2=O)ccc1O returned GSK3beta inhib -6, STK33 inh 68*, Lipid droplet 4, GSK3 alpha inh 8 and Rce1 inh inactive.
For Cc1cc(C)n(CCC(=O)N=Nc2c(O)[nH]c3ccccc23)n1 the results were GSK3beta inhib 0, STK33 inh -1, Lipid droplet -18, HSV augment inactive, GSK3 alpha inh 8 and Rce1 inh inactive.
Screening COc1ccc(/C=C2\SC(=NCc3ccccc3)NC2=O)cc1 returned GSK3beta inhib 1, STK33 inh 5, Lipid droplet 0, HSV augment inactive, GSK3 alpha inh 5 and Rce1 inh inactive.
For Nc1nc(Nc2ccc(Cl)cc2)nc(NCCO)c1[N+](=O)[O-] the results were GSK3beta inhib -16, STK33 inh 3, Lipid droplet 6, HSV augment inactive, GSK3 alpha inh 55* and Rce1 inh inactive.
For COc1ccc(Cn2c(/C=C/c3ccccc3)nc3ccccc32)cc1 the results were GSK3beta inhib -4, STK33 inh 1, HSV augment inactive, GSK3 alpha inh 0 and Rce1 inh inconclusive.
`Cc1cccc(OCCN2C(=O)C(=O)c3cc(C)ccc32)c1` gave GSK3beta inhib 0, STK33 inh 0, Lipid droplet 3, HSV augment inactive, GSK3 alpha inh -2 and Rce1 inh active.
Screening Cc1c(C)n(Cc2ccc(F)cc2)c2ccc(C(=O)N3CCN(c4ccccn4)CC3)cc12 returned GSK3beta inhib 1, STK33 inh -3, Lipid droplet -16, GSK3 alpha inh -3 and Rce1 inh inactive.
For CN1CCN(CCCNC(=O)c2cc3c(-c4ccc(Cl)cc4)nn(C)c3s2)CC1 the results were GSK3beta inhib 1, HSV augment inactive and Rce1 inh active.
CCN(c1ccccc1)S(=O)(=O)c1ccc(Cl)c(C(=O)NCc2ccco2)c1 was read as STK33 inh 0 and GSK3 alpha inh -2.
Screening CN(CCO)CCC(=O)NC1(C)CS(=O)(=O)CC1S(=O)(=O)O (stereo unspecified) returned GSK3beta inhib -3, STK33 inh 0, Lipid droplet -13, HSV augment inactive, GSK3 alpha inh 2 and Rce1 inh inactive.
O=C(COC(=O)c1ccc(S(=O)(=O)N2CCCC2)cc1)NCc1ccccc1 was read as GSK3beta inhib 1, STK33 inh -2, HSV augment inactive and Rce1 inh active.
COc1ccc2c(c1)c1ncn(CCN3CCCCC3)c(=O)c1n2C was read as GSK3beta inhib 2, STK33 inh 1, Lipid droplet -9, HSV augment inactive, GSK3 alpha inh -1 and Rce1 inh active.
Cc1ccc(-c2cc3cccc[n+]3cc2-c2ccc(C)cc2)cc1 was read as GSK3beta inhib 0, STK33 inh -1, Lipid droplet -29, HSV augment inactive, GSK3 alpha inh 1 and Rce1 inh active.
CC(/C=N\NC(=O)CN1CCN(S(=O)(=O)c2ccc(C)cc2)CC1)=C\c1ccccc1 was read as GSK3beta inhib -1, STK33 inh 0, Lipid droplet -14, HSV augment inactive, GSK3 alpha inh -2 and Rce1 inh active.
For Cc1cc(C)c2nc(SCC(=O)NC(=O)c3cccn3C)cc(C)c2c1 the results were GSK3beta inhib 3, STK33 inh 0, Lipid droplet 17, HSV augment inactive, GSK3 alpha inh -3 and Rce1 inh inactive.
Screening O=C(N/N=C/c1ccc[nH]1)c1ccc([N+](=O)[O-])cc1 returned GSK3beta inhib 1, STK33 inh -1, Lipid droplet -7, HSV augment inactive, GSK3 alpha inh -3 and Rce1 inh inactive.
Screening COc1ccc(N=Nc2ccc3ccccc3c2)c(O)c1 returned GSK3beta inhib 1, STK33 inh 0, Lipid droplet 22, GSK3 alpha inh -1 and Rce1 inh inactive.
For O=C(NCC1CC1)c1cc(-c2ccccc2)nn1CC1CC(c2cccc([N+](=O)[O-])c2)=NO1 (stereo unspecified) the results were GSK3beta inhib -1, STK33 inh 0, HSV augment inactive, GSK3 alpha inh -3 and Rce1 inh active.
COC(=O)CCCCC1SCC2NC(=O)NC21 (stereo unspecified) was read as GSK3beta inhib -8, STK33 inh 0, Lipid droplet -2, HSV augment inactive, GSK3 alpha inh 2 and Rce1 inh inactive.
Screening CCN(CC(=O)Nc1ccc(OC)cc1)C(=O)CSCC(=O)Nc1cc(C)on1 returned STK33 inh 0 and GSK3 alpha inh -2.
Screening CCOc1ccc(-c2c(C(=O)N/N=C/C3CC=CCC3)nnn2-c2nonc2N)cc1 (stereo unspecified) returned GSK3beta inhib -3, STK33 inh -1, Lipid droplet 2, GSK3 alpha inh -1 and Rce1 inh inactive.
For CCCCCCN(C(=O)CCCCCN1C(=O)NC(c2ccccc2)C(C(=O)OCc2ccccc2)=C1C)C(C(=O)NCCCC)c1ccc(OCC(=O)OC)c(C(=O)OC)c1 (stereo unspecified) the results were Lipid droplet 52* and HSV augment inactive.
For CCOC(=O)c1[nH]c2ccc(OCC)cc2c1CCCN1C(=O)c2ccccc2C1=O the results were GSK3beta inhib 2, STK33 inh 8, Lipid droplet 2, HSV augment inactive, GSK3 alpha inh -1 and Rce1 inh inactive.
Screening CCOC(=O)c1cnc2ccc(OC)cc2c1Nc1ccc(N2CCN(C)CC2)cc1 returned GSK3beta inhib -59*, STK33 inh 0, Lipid droplet 1, GSK3 alpha inh 84* and Rce1 inh inactive.
